Experimental data from the array DNA melting data of Ke et al. (doi:10.1101/2024.01.08.574731).

Tests used:
[1] = folding enthalpy; higher = less favourable; fluorescence melt of hairpins on a sequencing array, two-state fit; conditions: sodium 0.088 M
Procedure, shortened: (§1)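 On a sequenced MiSeq flow cell, library hairpins with annealed Cy3 and quencher oligos were imaged for Cy3 fluorescence in 2.5 °C steps up to 60 °C, in 50 mM Na-HEPES pH 8.0, 25 mM NaCl. Normalisation used pre-quench Cy3 and control constructs. Bootstrapped two-state fits gave melting temperature and folding enthalpy, combined by inverse variance across four replicates and with fitted temperatures raised by 9.35 °C to match UV melts.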

[2] = melting temperature; fluorescence melt of hairpins on a sequencing array, two-state fit, raised by 9.35 °C to match UV melts; conditions: sodium 0.088 M
Procedure, shortened: as §1

Sequence	folding enthalpy [1] [kcal/mol]	Tm [2] [°C]
GATCTGATGCCAGATC ((((((....))))))	-33.4	47.5
GCGATACCTCGC ((((....))))	-24.9	51.4
GGCCCTGGAAACAGAGCC (((.(((....))).)))	-41.2	48.7
CGATCCGGAAACGGTTCG (((.(((....))).)))	-32	49.8
GCTCAGCGAAAGCTAGC (((.(((....))))))	-20	49.4
GATCTGCGTCCAGATC ((((((....))))))	-30.1	48.3
GTAGTTGGAAACGATTAC (((.(.(....).).)))	-13.7	30.9
GGACCGCGAAAGCGCTCC (((.(((....))).)))	-16.2	46.8
GATCATAACCATGATC ((((((....))))))	-35.7	47.4
GGGATCGAAAGATACCC ((((((....))).)))	-21.2	51.6
GGCAGCGAAAGCTGGGCC ((((((....)))..)))	-13.1	52
GATCGTACTTACGATC ((((((....))))))	-39.8	55.3
GATCTGAGAGCAGATC ((((((....))))))	-37.2	46.1
GTTTGGGAAACCAAAC ((((((....))))))	-39.5	53.2
GTACCGGAAACGGTAC ((((((....))))))	-36.6	64.7
GGTTGAGCGAAAGCTACC (((..(((....))))))	-13.1	42.4
GGCTGGGGAAACCCAACC ((.((((....)))).))	-27	45.8
GCTGACGAAAGTCGAAGC ((((((....)))..)))	-19.1	48.5
GCTCAACCGAAAGGTAGC (((..(((....))))))	-18.4	39.4
GTGGCTCGAAAGAGACAC (((.(((....))).)))	-40.1	68.9
GCTTTGCGAAAGCCAGGC ((.(.((....)).).))	-10.2	38.3
GGGCACGAAAGTGTACCC ((((((....)))..)))	-18.4	50.3
GCTATCGAAAGATGGAGC ((((((....)))..)))	-15.9	33.6

Sequence	folding enthalpy [1] [kcal/mol]	Tm [2] [°C]
GATCTCTGGCGAGATC ((((((....))))))	-33.6	51.6
GATCCAATGGTGGATC ((((((....))))))	-29.4	48.3
GTCTAGGGAAACCTGGAC (((.(((....))).)))	-30.2	47.4
GCACAAGAAATTGTGC ((((((....))))))	-36	57.3
GATCGAGGCTTCGATC ((((((....))))))	-41.8	57.9
GATCAGGCACCTGATC ((((((....))))))	-41.7	55.4
GTCGACACGAAAGTGGAC (((..(((....))))))	-13.9	41.2
GACCTCGGAAACGGGGTC ((((.((....)).))))	-46.4	55.9
GCTCTGCGAAAGCACGGC ((..(((....)))..))	-14.6	39.7
GTTTTGGGAAACCAGAAC (((.(((....))).)))	-26.9	38.1
GATCTGTCTCAGATC ((((((...))))))	-28.1	49.3
GAGTTGGGAAACCAATTC ((.((((....)))).))	-28.8	40
GTCTGTGGAAACACAAAC ((.((((....)))).))	-12.3	28.1
GCACAGCGAAAGCTCAGC ((..(((....)))..))	-10.5	33.9
GATCAAGCGTTGATC ((((((...))))))	-29.6	40.2
TACCCGAAAGGGTA (((((....)))))	-14.4	66.1
GGCTTCGAAAGAATGGCC ((((((....)))..)))	-25.2	42.2
GGCCATCGAAAGATTGCC (((.(((....))).)))	-26.3	49.3
GTAATGTCGAAAGACTAC (((..(((....))))))	-11.7	28.8
GCTCCGCGAAAGCGAAGC (((.(((....))).)))	-29	56.4
GGTCGTGGAAACGTGACC ((((..(....)..))))	-20.4	46.5
GGCCATGGAAACACAGCC (((..((....))..)))	-13.5	27.6
GGCAGCGAAAGCTGTGCC ((((((....)))..)))	-13.2	51
